Data set [1] concerns MDA-MB-231 cells. It counts as cell-based, human. As to conditions: cancer cells over normal cells.
Data set [2] in a line: Safety assay on normal cells, MTT assay. The data set is classed as cell-based. As to conditions: human, WI-38 cells (normal lung fibroblast cell line). The gist of the method: (§1)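 MTT viability assay, run on normal WI-38 and WISH cells in parallel with MDA-MB-231 and MCF-7 breast cancer lines to judge selectivity. A series of test compounds and a reference drug were tested.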

For data set [3], the system named is caspase-3. Description: ELISA for caspase-3 in MDA-MB-231 cells. The data set is classed as cell-based, human. On the technique in general: In an ELISA, binding on a coated surface is turned into a signal by an enzyme label.
The nature of data set [4]: Safety assay on normal cells, MTT assay. To be noted: human, WISH cells (normal amnion cell line). It counts as cell-based. The gist of the method:
as §1
Background: Tetrazolium dyes change colour on reduction, which living cells bring about.

Data set [5] has as its system Bax. Description: ELISA for Bax in MDA-MB-231 cells. The data set is classed as cell-based, human. To be noted: MDA-MB-231, 4.64 µM 7a, 72 h.
For data set [6], the system named is MDA-MB-231 cells. Put plainly: Cell cycle analysis, flow cytometry. The data set is classed as cell-based, human. As to conditions: MDA-MB-231, 4.64 µM 7a, 48 h. (In general: In flow cytometry, cells or beads pass a laser one at a time.)
Data set [7] has as its system MDA-MB-231 cells. Put plainly: Apoptosis analysis, Annexin V-FITC/PI flow cytometry. It counts as cell-based, human. The gist of the method: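 Annexin V-FITC/PI flow cytometry on MDA-MB-231 cells exposed to test compound. Percentages of viable, early apoptotic, late apoptotic and necrotic cells are compared against an untreated control group of the same cells.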
Data set [8] deals with VEGFR-2 (Homo sapiens, UniProt P35968). Description: biochemical.
VEGFR-2, sequence (P35968 20-1356): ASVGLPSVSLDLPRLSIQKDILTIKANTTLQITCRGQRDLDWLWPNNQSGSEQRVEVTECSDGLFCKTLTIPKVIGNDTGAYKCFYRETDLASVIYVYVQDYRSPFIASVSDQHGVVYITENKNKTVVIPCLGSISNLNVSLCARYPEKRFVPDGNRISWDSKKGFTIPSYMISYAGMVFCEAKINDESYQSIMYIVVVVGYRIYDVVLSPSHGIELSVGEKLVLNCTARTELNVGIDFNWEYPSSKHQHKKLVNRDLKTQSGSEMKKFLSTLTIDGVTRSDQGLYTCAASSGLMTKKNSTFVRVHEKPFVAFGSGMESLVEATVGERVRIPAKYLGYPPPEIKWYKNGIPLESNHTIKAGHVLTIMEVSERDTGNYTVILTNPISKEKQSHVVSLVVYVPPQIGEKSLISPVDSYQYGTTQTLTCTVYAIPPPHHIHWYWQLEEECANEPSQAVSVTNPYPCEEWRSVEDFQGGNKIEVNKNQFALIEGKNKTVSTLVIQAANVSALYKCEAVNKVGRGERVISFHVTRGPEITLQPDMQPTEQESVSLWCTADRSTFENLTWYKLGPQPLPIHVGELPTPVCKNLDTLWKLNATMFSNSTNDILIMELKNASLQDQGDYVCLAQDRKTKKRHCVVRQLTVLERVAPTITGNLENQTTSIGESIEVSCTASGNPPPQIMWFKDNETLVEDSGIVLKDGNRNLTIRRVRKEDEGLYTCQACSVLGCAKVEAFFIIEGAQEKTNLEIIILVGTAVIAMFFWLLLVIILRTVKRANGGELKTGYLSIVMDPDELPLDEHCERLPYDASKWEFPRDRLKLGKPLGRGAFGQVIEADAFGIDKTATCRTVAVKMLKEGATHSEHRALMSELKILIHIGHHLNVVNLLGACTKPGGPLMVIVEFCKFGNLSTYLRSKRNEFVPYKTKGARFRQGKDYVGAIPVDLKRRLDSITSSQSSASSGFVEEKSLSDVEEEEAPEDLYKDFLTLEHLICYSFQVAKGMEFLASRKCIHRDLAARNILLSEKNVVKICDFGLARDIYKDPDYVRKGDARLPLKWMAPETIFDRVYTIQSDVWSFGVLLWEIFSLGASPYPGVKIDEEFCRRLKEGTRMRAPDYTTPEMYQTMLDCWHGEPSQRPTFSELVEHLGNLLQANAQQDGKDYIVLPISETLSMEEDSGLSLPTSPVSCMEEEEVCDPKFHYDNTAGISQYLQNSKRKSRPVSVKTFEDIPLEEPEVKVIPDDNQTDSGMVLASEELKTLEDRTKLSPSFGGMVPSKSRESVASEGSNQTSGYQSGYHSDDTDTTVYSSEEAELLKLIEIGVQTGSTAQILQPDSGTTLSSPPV
For data set [9], the system named is MCF-7 cells. It counts as cell-based, human. As to conditions: cancer cells over normal cells.
Data set [10] deals with Bcl-2. Put plainly: ELISA for Bcl-2 in MDA-MB-231 cells. It counts as cell-based, human.
For data set [11], the system named is MCF-7. To be noted: read-out: IC50 against MCF-7; cited from earlier work.
Data set [12] has as its system HCT-116. As to conditions: cited from earlier work.
Where [13] appears, read: MDA-MB-231, 4.64 µM 7a, 72 h, ELISA.

Consider two compounds from PMC12056735 (RSC Advances, 2025).

As a reminder, the IC50 is the concentration that inhibits the measured activity by half.

Read-outs that look alike come from different tables or passages of the source.

Regarding `CC(=O)c1nn(-c2ccccc2Cl)/c(=N/N=C(\C)c2ccc(NC(=O)c3cccnc3)cc2)s1` [Compound 7a, N-(4-((E)-1-(((Z)-5-Acetyl-3-(2-chlorophenyl)-1,3,4-thiadiazol-2(3H)-ylidene)hydrazono)ethyl)phenyl)nicotinamide], the “Selectivity index (SI) for MDA-MB-231” value in data set [1] is given as 15.86. In addition, in [2], the IC50 at 24 h was 73.6 ± 3.8 µM. This compound also registered a Caspase-3 conc. in data set [3] (setting [13]) of 441.93. Moreover, the “Caspase-3 FLD” value in data set [3] (fold vs control MDA-MB-231 (FLD = 1), upregulated) was found to be 8.2 fold. For the same compound, the IC50 at 24 h in [4] stood at 57.7 ± 3.3 µM. For the same compound, the Bax conc. in data set [5] turned out to be 394.72. In data set [6], the “Cell cycle distribution, G0/G1” value came out at 33%; the “Cell cycle distribution, G2/M” value was 8%; the “Cell cycle distribution, S” value turned out to be 59%. Moreover, the viability at 4.64 µM in data set [7] (Homo sapiens, MDA-MB-231, 48 h, read-out: Viable cells) came to 50%. In data set [7] (MDA-MB-231, 4.64 µM 7a, 48 h), this compound came in with an Early apoptosis of 1.06%, a Late apoptosis of 44.01% and a Necrosis of 4.94%. In [8], this compound returned an IC50 of 0.095 ± 0.05 µM. The “Selectivity index (SI) for MCF-7” value in data set [9] was 8.14. In data set [10] (setting [13]), this compound returned a Bcl-2 conc. of 1.53. The “Bcl-2 FLD” value in [10] (fold vs control MDA-MB-231 (FLD = 1), downregulated) is reported as 3.68 fold.

As to `CNC(=O)c1cc(Oc2ccc(NC(=O)Nc3ccc(Cl)c(C(F)(F)F)c3)cc2)ccn1` [Sorafenib], the IC50 at 24 h amounted to 10.6 ± 0.8 µM in [2] and 13.4 ± 1.1 µM in [4]. The figures for the IC50 in data set [11], in data set [12] (read-out: IC50 against HCT-116) and in [12] (read-out: IC50 against HCT-116 cells) were 6.72 µM, 9.3 µM and 7.28 µM, respectively.
